Laboratory results published in PubChem BioAssay.
Calls of active or inactive are those of the source. Unless noted, no stated cut-off is given here; in the data, active means inhibition above about 30%; inactive means the rest.

Assays:
[1] = Her2 expression decrease, cell viability multiplex – SKBR3 breast tumor cells, AlphaScreen, ATP viability, primary screen (AID 461;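 active means Her2 level under about 52% in both replicate screens, with viability over 70% of control, limit read from the data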;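 on Her2 level: lower value means less Her2 protein in the cells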;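 on viability: percent of carrier control wells set as 100% viability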); conditions: SKBR3 Her2 protein level, 18-24 h, measured here: SKBR3 viability, ATP luminescence, at 10 µM
[2] = target: Receptor tyrosine-protein kinase erbB-2 (Homo sapiens) (UniProt P04626); experiment: as above; conditions: 18-24 h, at 10 µM, stronger effect = lower value
[3] = reduced viability of SK-BR-3 breast cancer cells – cell-based, 24 h, human, pilot screen (AID 572;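 active means viability at or below 10% of carrier control in both of two separate runs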;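 further: compound exposure lasted between 18 and 24 h rather than exactly 24 h; 100% = carrier-treated control wells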); conditions: SK-BR-3 viability, CellTiter-Glo luminescence, at 10 µM, stronger effect = lower value
[4] = HUVEC growth inhibition – cell-based, human, primary screen (AID 575;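 active means viability at or below 30% in both replicate assays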;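 further: 100% = median of untreated cell wells with 0.1% DMSO on each plate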); conditions: HUVEC proliferation, CellTiter-Glo luminescence, 72 h; at 10 µM; stronger effect = lower value
In short: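 Test system: primary human umbilical vein endothelial cells; medium: endothelial basal medium with 2% FBS plus growth supplements; dosing: 10 µM compound only; times: 72 h treatment at 37 °C; signal: CTG luminescence; read-out: % viability relative to median vehicle-well signal on each plate; control set: vehicle and MePR control wells; plate: 384-well, collagen-coated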

[5] = H69AR cell proliferation blockers – human, duplicate replicates, primary screen (AID 580;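 active means viability at or under a set limit in both replicates, limit being median viability minus 3 SD, cut at about 48% in these data, passing the limit was not always enough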;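 further: 100% = mean luminescence of untreated wells and 0% = no signal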); conditions: H69AR lung tumor cells viability, ATP luminescence, 72 h; at 10 µM; stronger effect = lower value
[6] = MRP1 drug-resistance reversers in H69AR cells – cell-based, doxorubicin co-treatment, pilot screen (AID 601;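 active means viability loss from added drug above about 55%, and viability with drug at most 40%, in both replicates, limit read from the data, passing the limit was not always enough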); conditions: CellTiter-Glo, 72 h, at 10 µM; for differential viability (reversal): stronger effect = higher value
[7] = yeast transport mutant growth inhibition pilot in 384-well plates, post-Golgi transport modulator project (AID 636; in the data active means inhibition above about 31%); conditions: absorbance 615 nm, about 18 h, stronger effect = higher value
[8] = growth suppression of yeast trafficking mutant, preliminary HTS, modulators of trafficking downstream of Golgi apparatus project, 1536-format plate, OD 615 nm (AID 637); conditions: yeast transport mutant growth, absorbance 615 nm, 18 h; stronger effect = higher value
[9] = H69AR cells + 2 uM doxorubicin, measured here: viability with 2 uM doxorubicin, stronger effect = lower value
[10] = H69AR cells, compound alone cytotoxicity

Sequence of Receptor tyrosine-protein kinase erbB-2 (Homo sapiens) (P04626 whole entry, looked up): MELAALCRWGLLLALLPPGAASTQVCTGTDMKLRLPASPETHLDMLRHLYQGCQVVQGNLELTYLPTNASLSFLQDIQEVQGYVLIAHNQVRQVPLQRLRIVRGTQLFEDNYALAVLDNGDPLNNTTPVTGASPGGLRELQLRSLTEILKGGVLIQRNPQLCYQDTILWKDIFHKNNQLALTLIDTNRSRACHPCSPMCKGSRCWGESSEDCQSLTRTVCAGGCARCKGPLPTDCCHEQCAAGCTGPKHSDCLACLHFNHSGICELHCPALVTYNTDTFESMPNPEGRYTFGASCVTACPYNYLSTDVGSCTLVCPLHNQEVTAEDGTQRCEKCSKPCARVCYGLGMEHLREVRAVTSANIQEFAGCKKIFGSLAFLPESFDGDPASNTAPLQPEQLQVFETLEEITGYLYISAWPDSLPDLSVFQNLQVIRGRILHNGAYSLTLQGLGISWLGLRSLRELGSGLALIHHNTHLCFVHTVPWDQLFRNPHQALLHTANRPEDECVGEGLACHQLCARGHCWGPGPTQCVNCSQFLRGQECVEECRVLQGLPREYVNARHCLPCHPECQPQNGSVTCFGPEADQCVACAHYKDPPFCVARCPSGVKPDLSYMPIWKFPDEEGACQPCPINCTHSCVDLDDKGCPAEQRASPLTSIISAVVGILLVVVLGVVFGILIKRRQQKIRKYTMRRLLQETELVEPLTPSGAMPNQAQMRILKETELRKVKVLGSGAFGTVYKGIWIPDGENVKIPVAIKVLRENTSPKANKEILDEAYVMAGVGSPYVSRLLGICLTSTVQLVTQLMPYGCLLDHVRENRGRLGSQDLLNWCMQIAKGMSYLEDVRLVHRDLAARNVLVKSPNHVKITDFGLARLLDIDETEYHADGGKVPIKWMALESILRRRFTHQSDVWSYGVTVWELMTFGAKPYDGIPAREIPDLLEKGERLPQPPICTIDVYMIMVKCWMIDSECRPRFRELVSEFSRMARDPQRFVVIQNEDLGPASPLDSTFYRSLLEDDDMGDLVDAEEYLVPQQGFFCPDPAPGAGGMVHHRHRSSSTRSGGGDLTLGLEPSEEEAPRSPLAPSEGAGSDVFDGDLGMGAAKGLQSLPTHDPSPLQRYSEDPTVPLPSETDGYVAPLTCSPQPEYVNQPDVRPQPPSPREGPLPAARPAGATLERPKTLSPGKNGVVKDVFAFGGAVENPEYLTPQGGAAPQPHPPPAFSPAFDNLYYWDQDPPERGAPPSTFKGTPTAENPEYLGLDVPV

Structure (SMILES)	viability [1]	Her2 level [2]	viability [3]	viability [4]	viability [5]	differential viability (reversal) ([6]; H69AR cells + 2 uM doxorubicin)	viability [6, 9]	viability [6, 10]	inhibition [7]	inhibition [8]
CCc1nc(SCC(=O)Nc2nccs2)c2oc3ccccc3c2n1	91%	87.5% (inactive)	91% (inactive)	109% (inactive)	37.4% (active)	-5.17% (inactive)	42.6%	37.4%	-7.43% (inactive)	-7% (inactive)
COc1ccc(CCNc2nc(N3CCOCC3)nc(N3CCOCC3)n2)cc1OC	81%	91% (inactive)	81% (inactive)	108% (inactive)	96.7% (inactive)	2.03% (inactive)	94.6%	96.7%	0.4% (inactive)	-4.84% (inactive)
Cc1nc2sc(C(c3cccc(F)c3)N3CCCCC3)c(O)n2n1 (stereo not given)	109%	80% (inactive)	109% (inactive)	95.1% (inactive)	99.5% (inactive)	10.9% (inactive)	88.6%	99.5%	-4.79% (inactive)	-4.92% (inactive)
CCOC(=O)N1CCN(c2nc(-c3ccc(Cl)cc3)cs2)CC1	79.5%	125% (inactive)	79.5% (inactive)	98.3% (inactive)	89.1% (inactive)	-9.49% (inactive)	98.6%	89.1%	-4.23% (inactive)	-7.83% (inactive)
CCc1cc(C)cc(OCCNC(=O)c2ncn[nH]2)c1	117%	110% (inactive)	117% (inactive)	89.7% (inactive)	90.8% (inactive)	9.78% (inactive)	81.1%	90.8%	-3.95% (inactive)	-1.29% (inactive)
COc1cc(C2CC(=O)NC3=C2C(=O)CC(C)(C)C3)ccc1O (stereo not given)	89.5%	93.5% (inactive)	89.5% (inactive)	82.7% (inactive)	109% (inactive)	19.9% (inactive)	89.5%	109%	-3.82% (inactive)	-4.17% (inactive)
Cc1nc2ccccn2c1/C(O)=C1\C(=O)C(=O)N(CCN2CCOCC2)C1c1cccs1 (stereo not given)	94.5%	90.5% (inactive)	94.5% (inactive)	108% (inactive)	98.7% (inactive)	4.16% (inactive)	94.6%	98.7%	-8.78% (inactive)	0.67% (inactive)
COCCn1nnnc1C(c1cc2cc(OC)ccc2[nH]c1=O)N1CCC(Cc2ccccc2)CC1 (stereo not given)	124%	80% (inactive)	124% (inactive)	65.4% (inactive)	9.35% (active)	-15.4% (inactive)	24.8%	9.35%	-7.87% (inactive)	-2.38% (inactive)
CCSc1nnc(-c2cccs2)o1	89%	106% (inactive)	89% (inactive)	87.3% (inactive)	92.3% (inactive)	-4.3% (inactive)	96.6%	92.3%	-0.13% (inactive)	-2.83% (inactive)
O=C(NCCCCNC(=O)c1cccnc1)c1cccnc1	95%	83% (inactive)	95% (inactive)	94.5% (inactive)	105% (inactive)	3.5% (inactive)	102%	105%	-0.52% (inactive)	34.9% (active)
Cc1ccc(NC(=O)N2CCC(c3nc4c(nnn4Cc4cccc(Cl)c4)c(=O)[nH]3)CC2)cc1	81.5%	76.5% (inactive)	81.5% (inactive)	61.8% (inactive)	85.2% (inactive)	19.6% (inactive)	65.6%	85.2%	-0.13% (inactive)	-1.45% (inactive)
C/C=C(\C)c1nnc(NC(=O)C(C)C)s1	92.5%	82.5% (inactive)	92.5% (inactive)	101% (inactive)	98.7% (inactive)	9.51% (inactive)	89.2%	98.7%	-4.05% (inactive)	2.79% (inactive)
N#CCCCCn1c(-c2cncs2)nc2ccccc21	93.5%	126% (inactive)	93.5% (inactive)	84.2% (inactive)	93.8% (inactive)	13.5% (inactive)	80.3%	93.8%	-5% (inactive)	-5.33% (inactive)
COc1ccc2[nH]c(=O)c(CN(Cc3cccs3)S(=O)(=O)c3cccc4nsnc34)cc2c1	96.5%	80% (inactive)	96.5% (inactive)	59.2% (inactive)	5.33% (active)	-0.125% (inactive)	5.45%	5.33%	-6.44% (inactive)	1.43% (inactive)
